High-throughput results (PubChem)
CHOP inh = blocks CHOP induction under ER stress; CHO-K1 CHOP-promoter luciferase, tunicamycin-induced, 15-18 h; 220,000 tested, 3.8% active; AID 2732; inhibition, % at 10 µM;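 active = compounds that reduced the stress-induced luciferase reporter signal by more than about 70% of percent inhibition, limit read from the data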;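 also: 0% = tunicamycin plus vehicle and 100% = wells without tunicamycin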
S1P3 antag = blocks the human S1P3 receptor | Q99500 | 170,000 tested, 0.27% active | inhibition, % at 4.98 µM | CHO S1P3 NFAT-BLA reporter, FRET fluorescence, antagonist mode | AID 485;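 active = inhibition above the plate cutoff, the mean inhibition of test wells on that plate plus 3 SD, cut at about 28% in these data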;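 also: cells challenged with S1P at its EC80 of 0.8 µM; blue over green emission ratio from cleaved BLA substrate after 4 h stimulation; 0% = S1P-stimulated wells and 100% = unstimulated DMSO-only wells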
Hsp70 act = Hsp70 transcriptional activation, primary screen; 200,000 tested, 0.04% active; HeLa Hsp70 promoter luciferase reporter, luminescence; scaled: vehicle 0, proteasome-inhibitor control 100%; AID 1203; activation, % at 10 µM;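 active = activation above the mean across all tested compounds plus 3 SD, cutoff set per campaign, cut at about 5.5% in these data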;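 also: 100% = MG132 at 30 µM as the positive control and 0% = DMSO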
MDM2 E3 inh = Mdm2 E3 ligase (human) inhibition. Q00987. cell-based MDM2 ubiquitination luciferase reporter, 2 h; 0 = plate control, 100 = twice control, blank-subtracted. signal enhancement, % at 5 µM. 210,000 tested, 0.11% active;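 active = signal enhancement of 30% or more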;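 also: luminescence tracks abundance of the self-degrading MDM2-luciferase fusion protein; higher signal means inhibition of MDM2 E3 ligase activity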
Target sequence (Q00987 whole entry, looked up, the tested form may be a part): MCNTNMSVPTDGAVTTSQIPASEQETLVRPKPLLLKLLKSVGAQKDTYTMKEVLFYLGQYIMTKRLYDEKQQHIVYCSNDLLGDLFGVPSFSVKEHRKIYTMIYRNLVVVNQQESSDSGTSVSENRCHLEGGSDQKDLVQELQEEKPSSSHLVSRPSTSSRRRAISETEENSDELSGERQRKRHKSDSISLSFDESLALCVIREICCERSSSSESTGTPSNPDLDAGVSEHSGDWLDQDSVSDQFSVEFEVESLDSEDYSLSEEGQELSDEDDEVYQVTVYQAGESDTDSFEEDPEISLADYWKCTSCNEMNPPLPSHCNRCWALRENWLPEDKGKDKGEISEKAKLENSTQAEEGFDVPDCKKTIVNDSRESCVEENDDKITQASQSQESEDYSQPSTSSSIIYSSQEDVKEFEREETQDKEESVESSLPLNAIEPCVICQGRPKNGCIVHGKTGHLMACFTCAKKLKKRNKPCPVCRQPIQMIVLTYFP
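Material: stable MDM2–luciferase fusion reporter cells / Quantity: 2000 cells/well / Dosing: single 5 µM compound dose, 0.2% final DMSO / Buffer or medium: DMEM / Schedule: 4 h cell settling then 2 h compound exposure, 37 °C / Detection: luminescence with SteadyLite reagent, 15 min at room temperature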
* hit, by the source's call; / = no result given. Shown are actives, neighbours in structure and some others; about 4% of the full set was active somewhere.

SMILES	CHOP inh	S1P3 antag	Hsp70 act	MDM2 E3 inh
Cc1ccc(N=Nc2c(N)[nH]n3c(=O)cc(-c4ccccc4)nc23)cc1	75*	/	0	-28
CCCn1c(=O)c(C(=O)NNS(=O)(=O)c2ccc(C)cc2)c(O)c2ccccc21	90*	-22	0	-1
Clc1ccc2nc(-c3ccc(Br)s3)cn2c1	75*	/	0	-1
C=CCc1cc(C=O)cc(OC)c1OCc1c(Cl)cccc1Cl	73*	/	0	-19
CCOC(=O)c1sc(Nc2nc3c(OC)cccc3s2)nc1C	73*	-16	0	15
Cc1ccc2nc(-c3cccc(NS(C)(=O)=O)c3)cc(-c3ccccc3)c2c1	85*	10	0	-14
CC(C)[C@@H]1NC(=O)[C@H](CCCCN)NC(=O)[C@@H](Cc2c[nH]c3ccccc23)NC(=O)[C@H](Cc2ccc(O)cc2)NC(=O)[C@H](C)N(C)C(=O)[C@H](Cc2ccccc2)NC1=O	-1	/	/	/
Cc1ccc(S(=O)(=O)NNC(=O)c2ccoc2C)cc1	-9	0	/	-6
CC(OC(=O)CCN1C(=O)c2cccc([N+](=O)[O-])c2C1=O)C(=O)Nc1cc(Cl)cc(Cl)c1 (stereo unspecified)	82*	-14	0	-4
Nc1[nH]n2c(=O)c3c(nc2c1N=Nc1ccc(Cl)cc1)CCCC3	78*	/	0	-11
O=C(CN1CCN(c2ccccc2)CC1)Nc1ccccc1C(F)(F)F	95*	-13	0	-12
COc1ccc(Br)c(C(=O)N2CCN(S(=O)(=O)c3cccs3)CC2)c1	-2	3	/	/
Cn1c(=O)c2c(SCc3ccccn3)nc(C3CC3)nc2n(C)c1=O	30	10	0	-8
CCN(CC)C(=O)N1CCc2ccccc21	0	-12	0	-8
CCN(CCNS(=O)(=O)c1ccc2[nH]c(=O)sc2c1)c1ccccc1	17	10	0	-55
CCOC(=O)C1CCCN(c2nc3ccccc3nc2C(C#N)C(=O)NCc2ccccc2)C1 (stereo unspecified)	74*	40	0	-8
Cc1nc2ccc(NC(=O)c3ccc(Cl)s3)cc2s1	4	56*	0	-2
O=C(COc1ccc(-c2ccccc2)cc1)N/N=C/c1cc(O)ccc1Br	81*	-4	0	-14
O=C(/C=C/c1cccc(F)c1)N1CCN(c2ccccn2)CC1	-10	5	/	-10
COc1ccc(S(=O)(=O)NCC2CCC(C(=O)NCC(OC)OC)CC2)cc1 (stereo unspecified)	0	-16	0	-28
CCOc1cc(C(=O)Nc2ccc(S(=O)(=O)N3CCOCC3)cc2)cc(OCC)c1OCC	14	-6	0	-4
O=S(=O)(Nc1ccccc1)c1ccc(F)cc1	-15	/	0	-9
CC(CCc1ccccc1)NC(=O)CNC(=O)COc1ccccc1 (stereo unspecified)	11	-6	0	-1
CCOC(=O)c1sc2nc(-c3cccnc3)ccc2c1N	-18	5	0	1
CCOc1ccccc1-c1nc(-c2cc3ccc(C)cc3[nH]c2=O)no1	72*	/	0	-8
SMILES	CHOP inh	S1P3 antag	Hsp70 act	MDM2 E3 inh
CCOC(=O)c1[nH]c2ccccc2c1NC(=O)Nc1ccc(OC)cc1	87*	/	0	1
CC(=O)c1ccc(OCC(O)CN2CCN(CCN3C(=O)c4cccc5cccc(c45)C3=O)CC2)cc1 (stereo unspecified)	-16	-8	0	-4
COc1ccc(CNC(=O)CCCn2c(SCC#N)nc3cc4c(cc3c2=O)OCO4)cc1	11	/	0	-11
CCNc1nc(NCC)n2c(SCC(=O)NC34CC5CC(CC(C5)C3)C4)nnc2n1	12	-1	0	-8
CC(C)CNC(=O)c1cccc(NC(=O)CCc2ccccc2)c1	8	2	1	-11
CCCCN1Cc2c(nc3cc(-c4ccco4)[nH]n3c2=O)C1=O	-12	-7	/	-9
CCCCCCCCOC(=O)c1ccc(N)cc1	76*	/	0	/
COc1ccc2c(c1)c(=O)oc1cc3occ(C(C)(C)C)c3cc12	87*	/	0	-6
O=C(Oc1ccc2cc(Br)ccc2c1)N1CCCCCC1	85*	-6	0	-9
CCOC(=O)C1=C(CSc2nc3ccccc3s2)NC(=O)NC1c1ccc(OC)cc1 (stereo unspecified)	84*	/	-1	-4
OCCC1CN(Cc2cccn2-c2ccccn2)CCN1C1CCCCC1 (stereo unspecified)	21	6	0	-2
